Here are results for two compounds from ChEMBL document CHEMBL1124378, “Synthesis and pharmacological evaluation of a series of 4-piperazinylpyrazolo[3,4-b]- and -[4,3-b][1,5]benzodiazepines as potential anxiolytics” (J Med Chem, 1989).

A value given as a limit tells only on which side of the number the result lay.

For assay [1], the system named is Rattus norvegicus. The assay is described as follows: The compound was evaluated for the anticonflict behavior in male wistar rats as rate of responses (timeout) following dose of 40 mg/kg po. Format: functional. The method in brief:
(§1)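 Male Wistar rats on 23-h food deprivation, water ad libitum, trained to lever-press for food on continuous reinforcement until stable. Compound or vehicle given orally in randomized sequence 60 min before testing. Responses/min were recorded in reward, timeout and conflict components. Differences from control were tested by Wilcoxon test.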

Assay [2] deals with Rattus norvegicus. As to the kind of experiment: The compound was evaluated for the anticonflict behavior in male wistar rats as rate of responses (reward) following dose of 20 mg/kg po. Format: functional. Also on record: unit: responses/min. In a few lines:
as §1

The subject of assay [3] is Rattus norvegicus. The assay is described as follows: Compound administered perorally was evaluated for the conditioned avoidance response in rats. Format: functional. The method in brief:
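Olac-Wistar rats (120-130 g) trained to cross a shuttle box on a 5-s buzzer, with mild shock if no response within 1 s after it ends. Only high-responders used. Groups of five were dosed orally in water or 0.5% carboxymethylcellulose 1 h 50 min before testing. After 10-min habituation they were tested 20 min. Blockade = shocks as % of stimuli presented.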

Assay [4] deals with Rattus norvegicus. As to the kind of experiment: The compound was evaluated for the anticonflict behavior in male wistar rats as rate of responses (reward) following dose of 5.0 mg/kg po. The assay is classed as functional. Also on record: unit: responses/min. In a few lines:
as §1

The subject of assay [5] is Mus musculus. As to the kind of experiment: Compound administered perorally was evaluated for the hypothermia (rectal temperature) in mice. Format: functional. In a few lines: (§2)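 Groups of three CFW mice (21-23 g) received oral compound in water or 0.5% carboxymethylcellulose. Rectal temperature was taken at 0.25, 2.5 and 5.0 h. Mean change from the group's initial mean was summed over the three times. Hypothermia scored if the summed reduction was >4 °C.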

For assay [6], the target named is Muscarinic acetylcholine receptor. The assay is described as follows: Inhibition of [3H]QNB binding to muscarinic cholinergic receptor from male Olac rat brain.
Assay [7] relates to Rattus norvegicus. The assay is described as follows: The compound was evaluated for the anticonflict behavior in male wistar rats as rate of responses (reward) following dose of 10 mg/kg po. Format: functional. Also noted: unit: responses/min. The method in brief: as §1
Assay [8] relates to Rattus norvegicus. The assay is described as follows: Rotarod response in rat to assess muscular incoordination (following p.o. dosing). The assay is classed as functional. In a few lines:
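Male Olac-Wistar rats (140-150 g), five per group, fed ad libitum, dosed orally. Tested 1 and 2 h later on a horizontal rod (2 rpm, 32 mm diameter), maximum 30 s. Mean time compared with vehicle controls by Mann-Whitney U test, significant at p < 0.05.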
Background: In the rotarod test animals must keep their balance on a rotating rod.

Assay [9] relates to Rattus norvegicus. The assay is described as follows: The compound was evaluated for the anticonflict behavior in male wistar rats as rate of responses (timeout) following dose of 10 mg/kg po. The assay is classed as functional. Also noted: unit: responses/min. The method in brief:
as §1

For assay [10], the system named is Rattus norvegicus. The assay is described as follows: The compound was evaluated for the anticonflict behavior in male wistar rats as rate of responses (conflict) following dose of 40 mg/kg po. The assay is classed as functional. The method in brief: as §1
Assay [11] has as its system Rattus norvegicus. The assay is described as follows: The compound was evaluated for the anticonflict behavior in male wistar rats as rate of responses (timeout) following dose of 5.0 mg/kg po. Format: functional. Also noted: unit: responses/min. In a few lines: as §1
For assay [12], the target named is D(2) dopamine receptor (Bos taurus) (UniProt P20288). As to the kind of experiment: Inhibition of [3H]spiperone binding to dopamine receptor D2 from calf caudate.
Assay [13] has as its system Rattus norvegicus. The assay is described as follows: The compound was evaluated for the anticonflict behavior in male wistar rats as rate of responses (timeout) following dose of 20 mg/kg po. Format: functional. Also on record: unit: responses/min. The method in brief: as §1
Assay [14] concerns Rattus norvegicus. The assay is described as follows: The compound was evaluated for the anticonflict behavior in male wistar rats as rate of responses (reward) following dose of 0 mg/kg po. Format: functional. Also on record: unit: responses/min. The method in brief: as §1
For assay [15], the system named is Rattus norvegicus. As to the kind of experiment: The compound was evaluated for the anticonflict behavior in male wistar rats as rate of responses (conflic) following dose of 20 mg/kg po. The assay is classed as functional. Also noted: unit: responses/min. In a few lines: as §1
The test system of assay [16] is Rattus norvegicus. The assay is described as follows: The compound was evaluated for the anticonflict behavior in male wistar rats as rate of responses (timeout) following dose of 0 mg/kg po. Format: functional. In a few lines:
as §1

Assay [17] has as its system Mus musculus. As to the kind of experiment: Compound administered perorally was evaluated for the dose below which no catalepsy was observed at any time period. Format: functional. In a few lines:
(§3)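 CFW mice (21-23 g), three per group, dosed orally in water or 0.5% carboxymethylcellulose. Checked at 0.25, 2.5 and 5.0 h for holding one hind limb on a 2-cm rubber bung and staying on a vertical grid, judged against a control by a trained observer.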

Assay [18] has as its system Rattus norvegicus. The assay is described as follows: The compound was evaluated for the anticonflict behavior in male wistar rats as rate of responses (conflict) following dose of 5.0 mg/kg po. The assay is classed as functional. Also noted: unit: responses/min. The method in brief: as §1
Assay [19] deals with Rattus norvegicus. The assay is described as follows: The compound was evaluated for the anticonflict behavior in male wistar rats as rate of responses (conflict) following dose of 0 mg/kg po. The assay is classed as functional. Also noted: unit: responses/min. The method in brief:
as §1

Assay [20] is filed under the species Rattus norvegicus. As to the kind of experiment: compound behavior in rat. The assay is classed as functional. Also noted: unit not given here. The method in brief:
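Olac-Wistar rats (180-190 g), eight per group, dosed orally, front paws placed on a 1.5-cm rod 7 cm above the table. Tested at 0.5, 1, 1.5, 2, 3, 4 and 5 h, up to 20 min hold. Each animal's maximum score (0-5 by time held) was summed, giving a group maximum of 40.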

Assay [21] deals with Rattus norvegicus. The assay is described as follows: The compound was evaluated for the anticonflict behavior in male wistar rats as rate of responses (conflict) following dose of 10 mg/kg po. The assay is classed as functional. Also on record: unit: responses/min. In a few lines: as §1
In assay [22] the test system is Rattus norvegicus. As to the kind of experiment: The compound was evaluated for the anticonflict behavior in male wistar rats as rate of responses (reward) following dose of 40 mg/kg po. Format: functional. The method in brief:
as §1

Assay [23] has as its system Mus musculus. As to the kind of experiment: Dose below which no catalepsy was observed at any time period (following p.o. dosing). Format: functional. In a few lines: as §3
Assay [24] has as its system Mus musculus. As to the kind of experiment: Compound administered perorally was evaluated for the hypothermia (rectal temperature ) in mice. Format: functional. The method in brief: as §2
Assay [25] has as its system Rattus norvegicus. The assay is described as follows: Compound administered perorally was evaluated for the conditioned avoidance response in rats.

The term IC50 denotes the concentration that inhibits the measured activity by half. With `CN1CCN(C2=Nc3cc(F)ccc3Nc3nn(C)cc32)CC1`, the Activity is 15.4 in the assay on Rattus norvegicus [1]; 45.9 with Rattus norvegicus [2]; 45.1 in the assay with Rattus norvegicus [4]; 42.1 with Rattus norvegicus [7]; 7.4 in the assay on Rattus norvegicus [9]; 10.1 in the assay with Rattus norvegicus [10]. The Activity is on record as 5.7 with Rattus norvegicus [11]; 15.4 in the assay with Rattus norvegicus [13]; 47.3 in the assay on Rattus norvegicus [14]; 6.9 with Rattus norvegicus [15]; 5.4 in the assay with Rattus norvegicus [16]; 3.9 in the assay with Rattus norvegicus [18]. Moreover, the Activity is 3 in the assay on Rattus norvegicus [19], >100 in the assay filed under Rattus norvegicus [20], 9.6 in the assay with Rattus norvegicus [21] and 48.3 in the assay with Rattus norvegicus [22]. In addition, the ED in the assay on Rattus norvegicus [3] is 100 mg/kg; with Rattus norvegicus [8] it was >20 mg/kg. Moreover, the EDmin stood at 1.6 mg/kg with Mus musculus [5] and 50 mg/kg with Mus musculus [17]. Also, the values for the IC50 in assay [6] and in assay [12] were 150 µM and 2.6 µM, respectively.

Consider `CN1CCN(C2=Nc3cc(F)ccc3Nc3c2cnn3C)CC1`, for which the EDmin in the assay with Mus musculus [23] was >200 mg/kg; in the assay on Mus musculus [24] it was 100 mg/kg. Besides, the ED with Rattus norvegicus [8] and in the assay on Rattus norvegicus [25] was >50 mg/kg in each case.
